Screening data (PubChem BioAssay)
ALR inh: inhibitors of human sulfhydryl oxidase ALR; AID 485317; P55789; inhibition, % (test concentration not listed); 3.8% of 290,000 active; purified ALR, DTT oxidation, H2O2 HRP-luminol luminescence;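 active means mean replicate inhibition above about 79%, with every replicate also reaching it, limit read from the data; inconclusive means only one of the two criteria met; inactive means mean below limit and not every replicate reaching it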
Target sequence (P55789 whole entry, looked up): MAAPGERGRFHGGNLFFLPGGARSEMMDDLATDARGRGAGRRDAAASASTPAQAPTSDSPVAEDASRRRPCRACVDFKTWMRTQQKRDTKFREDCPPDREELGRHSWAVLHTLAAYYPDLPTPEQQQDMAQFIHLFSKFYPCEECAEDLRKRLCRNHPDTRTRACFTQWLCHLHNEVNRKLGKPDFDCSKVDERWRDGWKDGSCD
UCH37 inh: blocks the human deubiquitinase UCH37; Q9Y5K5; purified proteasome/UCH37, Ub-AMC cleavage fluorescence; inhibition, % (concentration not given with the values); 0.33% of 330,000 active; AID 588478;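 active means mean inhibition over replicate wells above about 20%, limit read from the data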;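 further: 0% = compound-free wells with enzyme and 100% = wells lacking proteasome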
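system = Proteasome-associated human UCH37 deubiquitinase | amount = 0.15 nM proteasome as dispensed | medium = pH 7.4 Tris-HCl (50 mM) with ovalbumin, ATP-MgCl2, DTT | incubation = 30 min preincubation with enzyme, 25 min cleavage at room temperature | detection = AMC fluorescence 355/460 nm | read-out basis = percent inhibition | controls = no-proteasome and no-compound wells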
FAS-TE inh: FAS thioesterase (human) inhibition | 0.67% of 360,000 active | inhibition, % at 15 µM | recombinant FAS-TE, OMFH fluorogenic substrate, fluorescence endpoint;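 active means compounds whose normalised, plate-corrected inhibition of enzyme fluorescence in the single-dose primary screen is 50% or more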;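 further: 0% = DMSO with enzyme and 100% = substrate without enzyme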
HDAC3 inh: blocks human histone deacetylase 3. O15379. recombinant HDAC3, fluorogenic peptide/trypsin coupled, fluorescence. inhibition, % at 8.3 µM. 0.15% of 320,000 active; in the data active means inhibition above about 26%, passing the limit was not always enough; inconclusive means no clear call, values can overlap the other calls
Rtt109 Vps75: C. albicans Rtt109 histone acetyltransferase inhibition; 0.16% of 330,000 active; inhibition, % at 34.9 µM; purified Rtt109/Vps75, ThioGlo CoA-SH fluorescence, 4 h;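 active means inhibition of at least 50% in every replicate; inconclusive means best replicate reaches 50% inhibition but some replicates fall short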
Target sequence (Q5AAJ8 whole entry, looked up): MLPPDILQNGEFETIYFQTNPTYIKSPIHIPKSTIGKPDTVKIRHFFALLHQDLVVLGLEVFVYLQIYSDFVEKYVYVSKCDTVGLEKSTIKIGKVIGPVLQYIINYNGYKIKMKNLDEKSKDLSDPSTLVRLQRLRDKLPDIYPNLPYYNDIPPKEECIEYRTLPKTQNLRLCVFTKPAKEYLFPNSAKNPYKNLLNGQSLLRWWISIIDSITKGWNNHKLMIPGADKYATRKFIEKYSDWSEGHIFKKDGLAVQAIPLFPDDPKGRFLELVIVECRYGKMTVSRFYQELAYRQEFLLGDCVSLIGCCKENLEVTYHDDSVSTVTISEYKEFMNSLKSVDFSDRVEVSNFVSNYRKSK
PfM18AAP inh: PfM18AAP enzyme inhibition; recombinant PfM18AAP, H-Glu-NHMec fluorogenic cleavage; inhibition, % at 7.35 µM; 1.2% of 290,000 active; AID 1822;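 active means inhibition above the campaign mean inhibition over all tested compounds plus 3 SD, cut at about 28% in these data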;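 further: 0% = plate median of test compound wells and 100% = 2 mM ZnCl2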
Numbers without * were called inactive; ? = inconclusive; nt = not tested or not shown. This is a sample that favours compounds with a hit; in the whole collection about 4.6% have one here.

SMILES	ALR inh	UCH37 inh	FAS-TE inh	HDAC3 inh	Rtt109 Vps75	PfM18AAP inh
O=C(NCCCNCCCNC(=O)c1ccc(C=NO)nc1)c1ccc(C=NO)nc1	nt	2.8	nt	nt	nt	nt
Cn1c(SCC(=O)N/N=C/C=C\c2ccco2)nc2ccccc21	85.9*	nt	-2.4	5.4	-9.8	9.5
O=C(c1cc(-c2cccnc2)nc2ccccc12)N1CCCc2ccccc21	94.7*	1.8	-0.8	0.9	7.1	19.6
CC1=CC(=NOS(=O)(=O)c2ccccc2)C(C)=CC1=O	nt	4.1	nt	nt	nt	nt
COc1cccc(C=NNC(=O)CSc2ccccc2C)c1OC	nt	-0.5	nt	nt	nt	nt
COc1cc(C=NNc2cc(C)nc(N)n2)ccc1O	nt	5.8	nt	nt	nt	nt
COc1ccc(CCNC(=O)CSc2nc(O)c(CC(C)C)c(=O)[nH]2)cc1OC	97.8*	5.3	-5.9	-0.4	0.2	3.1
CC1=CC2=NC(=O)/C(=C\c3cc(C)n(-c4cccc(Cl)c4)c3C)C(=N)N2O1	-3.4	-37.2	17.0	-4.8	-13.3	1.1
CCCc1sc(N)nc1-c1ccc(C)cc1	77.9*	2.3	-4.2	-5.3	-6.4	4.7
O=C(NC1=NCCS1)c1csc2ccccc12	98.5*	4.3	-12.2	-1.4	-13.7	14.2
Cc1ccc(C=NNC(=O)COc2ccccc2-c2ccccc2)cc1	nt	0.1	nt	nt	nt	nt
Cc1cccc(N2CCN(Cc3cc(=O)n4ccsc4n3)CC2)c1C	2.5	2.6	2.6	3.1	-1.6	3.1
CCC(C)NC(=O)CSc1ccc(NC(C)=O)cc1 (centres undefined)	-2.7	-0.1	-7.3	-1.8	-4.3	-9.2
O=C(NCCO)C(=O)Nc1cc2c3c(c1)CC(=O)N3CCC2	nt	3.4	-7.4	1.8	3.6	8.2
CCc1ccc(NC(=O)C(C)Sc2nc(-c3ccco3)c(C#N)c(=O)[nH]2)cc1 (centres undefined)	98.1*	8.8	13.6	2.4	22.6	9.6
N/N=C(\Cc1cscn1)c1ccc(O)cc1O	33.6	nt	-4.7	2.1	-7.1	11.1
Cc1sc(NC(=O)CCl)c(C(=O)c2ccccc2)c1C	98.9*	3.4	8.5	3.1	4.1	13.4
CCCCNC(=O)CS(=O)Cc1nc(-c2cccs2)oc1C (centres undefined)	98.0*	1.1	-5.5	-1.8	-1.7	-8.7
COc1cc(C=NNc2nc(C)cc(C)n2)cc(OC)c1OC	nt	5.9	nt	nt	nt	nt
O=C(CSCc1nc2ccccc2[nH]1)Nc1ccc2ccccc2c1	98.7*	1.8	-2.9	10.2	-2.0	-3.6
O=C(Nc1nnc(-c2ccc3c(c2)CCCC3)o1)c1ccc(Cl)cc1Cl	nt	-6.1	4.4	9.6	-5.9	5.9
CC[C@@H]1C(c2ccccc2)=NN(c2ccccc2)[C@H]1C(=O)N1CCOC1=O	nt	-22.1	3.6	nt	-9.8	nt
O=C(c1ccc(OCC2CCCO2)cc1)N1CCN(c2ccccc2)CC1 (centres undefined)	97.8*	0.7	-6.4	3.2	11.0	5.0
O=C(O)CC(SCC(=O)Nc1ccc(S(=O)(=O)N2CCCC2)cc1)C(=O)O (centres undefined)	99.5*	-0.5	-12.7	1.8	5.7	-1.3
Cc1sc2nc(CSCC(=O)N(C)CC(=O)Nc3ccc(F)cc3)[nH]c(=O)c2c1C	99.1*	1.0	-13.2	2.5	7.2	nt
SMILES	ALR inh	UCH37 inh	FAS-TE inh	HDAC3 inh	Rtt109 Vps75	PfM18AAP inh
Nc1nc2ccccc2n1N=Cc1ccc([N+](=O)[O-])s1	nt	4.4	nt	nt	nt	nt
O=C(NC(=S)Nc1ccccc1)c1ccc(Br)o1	12.8	-0.9	4.8	5.5	-0.1	-0.9
COc1cc(/C=N/n2c(=S)[nH]nc(C)c2=O)cc([N+](=O)[O-])c1O	12.9	nt	-2.5	3.9	-3.6	28.9*
COc1cccc(C=NNC(=O)C(c2ccncc2)N2CCOCC2)c1 (centres undefined)	nt	0.9	nt	nt	nt	nt
CC1(C)Cc2nc(-c3ccccc3)nc(NNC(=O)c3ccco3)c2CO1	97.4*	2.6	-5.5	-1.3	-0.7	10.1
O=C(Cn1cc(C(F)(F)F)ccc1=O)N/N=C/c1ccc(O)cc1	98.7*	nt	-3.3	-7.3	-0.9	2.2
Cc1[nH]c2ccccc2c1C(C[N+](=O)[O-])c1cccc(O)c1 (centres undefined)	98.0*	3.0	3.1	2.9	11.6	3.6
Cc1ccc(-c2cc(C(=O)NC3=NCCS3)c3ccccc3n2)cc1C	89.9*	-10.3	-82.3	11.8	-2.7	7.7
CC(C)C(=O)NN=Cc1ccc(OCc2ccccc2)cc1	nt	4.4	nt	nt	nt	nt
C=CC[C@@H](CC(=O)N(CCO)Cc1ccccc1)C(=O)N[C@H](COC(=O)[C@@H](CC=C)CC(=O)OC(C)(C)C)Cc1c[nH]c2ccccc12	3.0	6.5	20.2	50.2*	8.5	nt
CCOC(=O)C(=NO)C(C)=NNC(=O)C(=O)Nc1ccc(Cl)cc1	nt	4.4	nt	nt	nt	nt
CCOC1(N=C(C)NS(=O)(=O)c2ccc(Cl)cc2)C(C)=CC(=O)C=C1C	nt	0.8	nt	nt	nt	nt
CCCCCCCc1c(C#N)c(N)[nH]c(=S)c1C#N	95.9*	10.6	nt	7.0	nt	-1.5
COCc1cc(C)nc(NN=Cc2ccc(-c3ccc(Cl)cc3[N+](=O)[O-])o2)c1C#N	nt	9.2	nt	nt	nt	nt
COC(=O)c1c(NC(=O)C(C)C)sc(C(=O)N2CCOCC2)c1C	nt	4.4	-3.6	1.2	7.5	31.4*
Cc1cccc(OCCCC(=O)Nc2ccc(N(C)C)cc2)c1	91.6*	2.6	-1.3	5.6	-2.2	10.3
COc1cc(/C=C/CN2CCN(CCC(C)C)C(CCO)C2)ccc1O (centres undefined)	94.0*	2.3	-4.6	-2.5	1.6	2.8
COc1cc(/C=N/N2C(=O)C3C4C=CC(CC4)C3C2=O)ccc1O (centres undefined)	90.2*	nt	-3.6	2.1	2.4	0.4
O=c1[nH]c(=O)c2nnc(N/N=C/c3ccccc3F)nc2[nH]1	16.4	nt	-7.8	3.1	11.3	-1.1
Cc1csc(SCC(=O)Nc2sccc2C(N)=O)n1	94.9*	0.0	-2.1	2.5	11.3	-10.5
CN1CCN(Cc2c(O)ccc3cc(Br)ccc23)CC1	78.2*	2.2	nt	-0.7	nt	-8.6
CCN(CC)c1ccc(NC(=O)CSC(=O)c2ccccc2)cc1	99.2*	9.2	-14.1	-4.3	0.2	nt
CCOC(=O)NN=C/C=C/c1ccccc1	nt	2.3	nt	nt	nt	nt
CN(C)c1ccc(C=NO)cc1	nt	-1.5	nt	nt	nt	nt
CC(=O)c1ccc(NC(=O)N2CCN(c3ccc(C)cc3)C(C)C2)cc1 (centres undefined)	95.7*	4.5	0.8	7.7	5.1	8.3
Cc1ccc(Oc2ccc(C(=O)NC3CCSC3=O)cn2)cc1 (centres undefined)	98.5*	0.4	-8.3	19.3	-13.8	3.4
CC(=NNC(=O)c1cc(O)ccc1O)c1cccc(NC(=O)c2cccc(Cl)c2)c1	nt	6.1	nt	nt	nt	nt
CN(Cc1cccnc1)C(=O)c1ccc2nc(Cc3ccccc3F)oc2c1	96.8*	1.3	0.0	8.4	-4.6	-7.9
O=C(/C=C/c1ccco1)NC(=S)Nc1ccc(C(=O)O)cc1	nt	10.4	-4.4	5.9	-2.8	29.0*
